The record followed here is ChEMBL document CHEMBL1649550, “Antibacterial properties and mode of action of a short acyl-lysyl oligomer” (2009).

The test system of the assay is Staphylococcus aureus. As to the kind of experiment: Antibacterial activity against Staphylococcus aureus ATCC 29213 assessed as disruption of plasma membrane permeability at 4 times MIC by ethidium bromide uptake assay. Type of assay: functional, organism-based. The method in brief: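 S. aureus grown overnight in LB at 37°C to OD620 of 1, washed twice in PBS and resuspended in PBS with 0.5% glucose, then 10 min at 37°C. Cells added to EtBr (final 1.0 μg/ml) with compound (serial twofold concentrations), Triton 0.01% final, or antibiotic at 4× MIC. Fluorescence followed over time (ex 530, em 645 nm).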

Active and inactive are the calls of the source. The calls are words filed in the database; no cut-off is given here.

Regarding `O=C(O)c1cn(C2CC2)c2cc(N3CCNCC3)c(F)cc2c1=O`, the result was inactive.

On to GENTAMICIN, for which the outcome was inactive. `CN(C)[C@@H]1C(O)=C(C(N)=O)C(=O)[C@@]2(O)C(O)=C3C(=O)c4c(O)cccc4[C@@](C)(O)[C@H]3C[C@@H]12`: the outcome was inactive.
